The source of these data is PMC5629310 (Journal of Arthropod-Borne Diseases, 2017).

The subject of data set [1] is mouse peritoneal macrophages. Particulars: read-out: Cytotoxicity CC50, previous compounds 1a-b, ref Tahghighi et al. 2013; cited from earlier work.
For data set [2], the system named is Leishmania major promastigotes (vaccine strain MRHO/IR/75/ER). Particulars: read-out: Anti-promastigote activity IC50; L. major promastigotes; previous compounds 1a-b; ref Tahghighi et al. 2013; cited from earlier work.
For data set [3], the system named is amastigote form of L. major in murine peritoneal macrophages. Particulars: previous compounds 1a-b; result in words; ref Tahghighi et al. 2013; cited from earlier work.
The test system of data set [4] is Leishmania major promastigotes (vaccine strain MRHO/IR/75/ER). The data set can be described thus: Antileishmanial activity against Leishmania major promastigotes. It is filed as cell-based. Particulars: for IC50: Leishmania major, 24 h, read-out: Anti-promastigote activity IC50.
Data set [5] deals with mouse peritoneal macrophages. The data set can be described thus: Toxicity against macrophages. It is filed as cell-based. Particulars: CC50 macrophages / IC50 promastigotes. The method in brief: (§1)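 BALB/c peritoneal macrophages, collected by PBS lavage, were kept in RPMI 1640 with 10% heat-inactivated FBS, 2mM glutamine and penicillin/streptomycin. Cells were seeded at 2×10^5/well and allowed to adhere. Medium was replaced with a graded series of test compound for 24 h at 37 °C, 5% CO2, with a DMSO negative control. Viability was read by MTT. Two independent experiments were run in triplicate, and CC50 was taken by linear regression.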

Data set [6] in a line: Toxicity against macrophages. It counts as cell-based, mouse. Particulars: BALB/c, mouse, mouse peritoneal macrophages. The procedure, abridged: as §1

Molecules are shown by their SMILES. Read-outs that look alike come from different tables or passages of the source.

`O=[N+]([O-])c1ccc(-c2nnc(NCCCO)s2)o1` [Compound 1a, 3-(5-(5-nitrofuran-2-yl)-1,3,4-thiadiazol-2-ylamino) propan-1-ol]: the CC50 (commonly the concentration that lowers cell viability or growth by half) in data set [1] is 62.3 µM. In addition, in data set [2], the IC50 (as a rule, the concentration that inhibits the measured activity by half) is 18 ± 0.2 µM. The “Number of intracellular amastigotes per macrophage, percentage of macrophage infectivity and infectivity index compared with control group” value in data set [3] is listed as “decreased”.
Take `O=[N+]([O-])c1ccc(-c2nnc(NCCCO)s2)s1` [Compound 1b, 3-(5-(5-nitrothiophen-2-yl)-1,3,4-thiadiazol-2-ylamino) propan-1-ol]: the “fold more potent than 5-nitrofuran counterpart 1a” value in data set [4] (promastigote IC50, 1b versus 1a) is recorded as 6 fold. Further, in data set [1], the CC50 was 42.2 µM. The IC50 in data set [2] is 3 ± 0.41 µM. Besides, in data set [3], the “Number of intracellular amastigotes per macrophage, percentage of macrophage infectivity and infectivity index compared with control group” value is reported as “decreased”.
Regarding `O=[N+]([O-])c1ccc(-c2nnc(N3CCC(O)CC3)s2)o1` [Compound 5a, 1-(5-(5-nitrofuran-2-yl)-1,3,4-thiadiazol-2-yl)piperidin-4-ol], the IC50 in data set [4] came to 68.9 ± 0.107 µM. In addition, the “SI (selectivity index CC50/IC50)” value in data set [5] came out at 1.14. In data set [6], this compound yielded a CC50 at 24 h of 78.5 µM.
The matching figures for `O=[N+]([O-])c1ccc(-c2nnc(N3CCC(O)CC3)s2)s1` [Compound 5b, 1-(5-(5-nitrothiophen-2-yl)-1,3,4-thiadiazol-2-yl)piperidin-4-ol]: 27 ± 0.12 µM, 2.35 and 63.6 µM.
Take `OC(Cn1cncn1)(Cn1cncn1)c1ccc(F)cc1F` [Fluconazole, reference compound]: the IC50 in data set [4] was found to be 941.1 ± 4.98 µM.
